Measured values: ChEMBL document CHEMBL3297658, “Potent fluorinated agelastatin analogues for chronic lymphocytic leukemia: design, synthesis, and pharmacokinetic studies” (J Med Chem, 2014)
Converted amounts (≈) assume the structure as drawn.

Experiments:
[1] = Antitumor activity against CLL1 cells isolated from CLL patient assessed as cell viability after 48 hrs by FACS analysis; assay type: functional, cell-based; details: Homo sapiens
Outline: (§1)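 Primary CLL patient cells or JVM-2 line cultured 48 h (37 °C, 5% CO2) in RPMI + 10% FBS with graded compound. Stained 30 min at 37 °C with 40 nM DiOC6 and 10 μg/mL PI, then flow cytometry (525 nm DiOC6, 600 nm PI). Viability = % DiOC6+/PI− relative to untreated or vehicle control. EC50 and SE fitted from dose–response curves.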

[2] = Antitumor activity against CLL2 cells isolated from CLL patient assessed as cell viability after 48 hrs by FACS analysis; assay type: functional, cell-based, Homo sapiens; details: cll2; outline: as §1
[3] = Antitumor activity against human JVM2 cells assessed as cell viability after 48 hrs by FACS analysis; assay type: functional, cell-based; details: JVM-2, 48 h; outline: as §1
HeLa = experiment: Antitumor activity against human HeLa cells assessed as cell viability by MTT assay; assay type: functional, cell-based
Outline: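 Adherent HeLa cells exposed to compound, then medium replaced with 0.5 mg/mL MTT in phenol-red-free RPMI and incubated overnight at 37 °C. Lysed with 15% SDS/0.015 M HCl and OD read at 570 nm once formazan dissolved. EC50 and SE derived from dose–response curves.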

[4] = Antitumor activity against CLL3 cells isolated from CLL patient assessed as cell viability after 48 hrs by FACS analysis; assay type: functional, cell-based; details: Homo sapiens; outline: as §1
[5] = Antitumor activity against CLL4 cells isolated from CLL patient assessed as cell viability after 48 hrs by FACS analysis; assay type: functional, cell-based; details: Homo sapiens; outline: as §1
[6] = Antitumor activity against CLL5 cells isolated from CLL patient assessed as cell viability after 48 hrs by FACS analysis; assay type: functional, cell-based; details: Homo sapiens; outline: as §1
[7] = Antitumor activity against CLL6 cells isolated from CLL patient assessed as cell viability after 48 hrs by FACS analysis; assay type: functional, cell-based; details: Homo sapiens, CLL6, 48 h; outline: as §1
[8] = AUC in BALB/c mouse plasma at 2.5 mg/kg, iv administered as single dose by LC/MS analysis; assay type: ADME, organism-based; set-up: dose 2.5 mg/kg, route intravenous
Outline: (§2)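 Female BALB/c mice given a single 2.5 mg/kg dose intravenously (IP arm run in parallel). Plasma concentration–time course followed by LCMS. AUC, Cmax, Tmax and t1/2 calculated from the curves.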

[9] = Cmax in BALB/c mouse plasma at 2.5 mg/kg, iv administered as single dose by LC/MS analysis; assay type: ADME, organism-based; set-up: dose 2.5 mg/kg, route intravenous; outline: as §2
[10] = Tmax in BALB/c mouse plasma at 2.5 mg/kg, iv administered as single dose by LC/MS analysis; assay type: ADME, organism-based; set-up: dose 2.5 mg/kg, route intravenous; outline: as §2
[11] = Half life in BALB/c mouse plasma at 2.5 mg/kg, iv administered as single dose by LC/MS analysis; assay type: ADME, organism-based; set-up: dose 2.5 mg/kg, route intravenous; outline: as §2
[12] = AUC in BALB/c mouse plasma at 2.5 mg/kg, ip administered as single dose by LC/MS analysis; assay type: ADME, organism-based; set-up: dose 2.5 mg/kg, route intraperitoneal
Outline: (§3)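 Female BALB/c mice dosed at 6 weeks of age with a single intraperitoneal dose of 2.5 or 5.0 mg/kg, n = 4. Tail-vein blood taken at set times and stored at -80 °C. Samples precipitated with CH3CN, spun at 3000g for 10 min, concentrated, reconstituted in 1:1 CH3CN/H2O and quantified by LCMS. PK parameters derived from the concentration–time curves.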

[13] = Cmax in BALB/c mouse plasma at 2.5 mg/kg, ip administered as single dose by LC/MS analysis; assay type: ADME, organism-based; set-up: dose 2.5 mg/kg, route intraperitoneal; outline: as §3
[14] = Tmax in BALB/c mouse plasma at 2.5 mg/kg, ip administered as single dose by LC/MS analysis; assay type: ADME, organism-based; set-up: dose 2.5 mg/kg, route intraperitoneal; outline: as §3
Mus musculus = experiment: Half life in BALB/c mouse plasma at 2.5 mg/kg, ip administered as single dose by LC/MS analysis; assay type: ADME, organism-based; set-up: dose 2.5 mg/kg, route intraperitoneal; details: in vivo; outline: as §3
[15] = AUC in BALB/c mouse plasma at 5 mg/kg, ip administered as single dose by LC/MS analysis; assay type: ADME, organism-based; set-up: dose 5 mg/kg, route intraperitoneal; outline: as §3
[16] = Cmax in BALB/c mouse plasma at 5 mg/kg, ip administered as single dose by LC/MS analysis; assay type: ADME, organism-based; set-up: dose 5 mg/kg, route intraperitoneal; outline: as §3
[17] = Tmax in BALB/c mouse plasma at 5 mg/kg, ip administered as single dose by LC/MS analysis; assay type: ADME, organism-based; set-up: dose 5 mg/kg, route intraperitoneal; outline: as §3
[18] = Half life in BALB/c mouse plasma at 5 mg/kg, ip administered as single dose by LC/MS analysis; assay type: ADME, organism-based; set-up: dose 5 mg/kg, route intraperitoneal; outline: as §3
Liver microsome = experiment: Metabolic stability in human liver microsomes at 100 uM measured after 1 hr by LC/MS analysis in presence of 1 mM NADPH; assay type: ADME
Outline: (§4)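 Microsomes (final protein 5 mg/mL, mouse or human) in 0.1 M sodium phosphate pH 7.4 with compound at 100 μM final (DMSO <1%). Preincubated 5 min at 37 °C, started with NADPH (1 mM final), run 60 min at 37 °C with agitation. Stopped with MeOH and centrifuged; supernatant analysed by LCMS. Controls: zero time, no NADPH, heat-inactivated microsomes, and 7-ethoxycoumarin as CYP substrate.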

Liver [19] = experiment: Metabolic stability in mouse liver microsomes at 100 uM measured after 1 hr by LC/MS analysis in presence of 1 mM NADPH; assay type: ADME; outline: as §4
Liver [20] = experiment: Metabolic stability in mouse liver microsomes containing glucuronidase; assay type: ADME
Liver [21] = experiment: Metabolic stability in human liver S9 fraction containing glucuronidase; assay type: ADME, subcellular
KB = experiment: Cytotoxicity against human KB cells; assay type: functional, cell-based
[22] = Cytotoxicity against human CLL cells; assay type: functional, cell-based
Outline: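 Primary patient CLL cells cultured 48 h (37 °C, 5% CO2) in RPMI with 10% FBS and test compound. Viability taken as the DiOC6+/PI− fraction relative to untreated or vehicle control. EC50 with SE from dose–response curves.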

Plasma = experiment: Protein binding in BALB/c mouse plasma at 50 uM after 1 to 24 hrs by LC-MS method; assay type: ADME, cell-free
Outline: (§5)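 Compound added to pooled female BALB/c mouse plasma or serum, or to human AB serum, at 50 μM final (1% DMSO) and incubated at 37 °C with gentle agitation. Aliquots taken at 0, 0.5, 1, 2, 8, 18 and 24 h, proteins precipitated with CH3CN, spun at 3000g for 10 min, supernatant analysed by LCMS. Run in triplicate.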

Serum [23] = experiment: Protein binding in BALB/c mouse serum at 50 uM after 1 to 24 hrs by LC-MS method; assay type: ADME; outline: as §5
Serum [24] = experiment: Protein binding in human AB serum at 50 uM after 1 to 24 hrs by LC-MS method; assay type: ADME; outline: as §5
[25] = Drug recovery in BALB/c mouse plasma at 50 uM after 24 hrs by LC-MS method; assay type: ADME, cell-free; details: read-out: Drug recovery; outline: as §5
[26] = Drug recovery in BALB/c mouse serum at 50 uM after 24 hrs by LC-MS method; assay type: ADME, cell-free; details: read-out: Drug recovery; outline: as §5
[27] = Drug recovery in human AB serum at 50 uM after 24 hrs by LC-MS method; assay type: ADME, cell-free; details: read-out: Drug recovery; outline: as §5

CN1C(=O)N[C@H]2[C@@H]3NC(=O)c4ccc(Br)n4[C@@H]3C[C@]21O (stereo in doubt; 1a) [AGELASTATIN A]
EC50 [1]: 310 nM | EC50 [2]: 160 nM | EC50 [3]: 280 nM | EC50 (HeLa): 110 nM | EC50 [4]: 240 nM | EC50 [5]: 370 nM | EC50 [6]: 290 nM | EC50 [7]: 1150 nM | AUC [8]: 1.74 µM·h | Cmax [9]: 4500 nM | Tmax [10]: 2 min | half-life [11]: 4 min | AUC [12]: 2.95 µM·h | Cmax [13]: 1280 nM | Tmax [14]: 30 min | t1/2 (Mus musculus): 60 min | AUC [15]: 4.29 µM·h | Cmax [16]: 2300 nM | Tmax [17]: 30 min | half-life [18]: 60 min | Stability (Liver microsome): Stable | Stability (Liver [19]): Stable | Stability (Liver [20]): Stable | Stability (Liver [21]): Stable | IC50 (KB): 0.5 µg/mL (≈ 1.47 µM) | IC50 [22]: 60 nM | PPB (Plasma): Not Active | PB (Serum [23]): Not Active | PB (Serum [24]): Not Active | remaining at 24 h, 50 µM [25]: 65% | remaining at 24 h, 50 µM [26]: 65% | remaining at 24 h, 50 µM [27]: 65%
